We go through 37 compounds from ChEMBL document CHEMBL4376827, “Structure-Activity Relationship Studies To Identify Affinity Probes in Bis-aryl Sulfonamides That Prolong Immune Stimuli” (J Med Chem, 2019).

For data set [1], the species on record is Homo sapiens. As to the kind of experiment: Activation of LPS-induced NF-kappaB activity in human THP1-Blue-NF-kappaB cells assessed as increase in SEAP reporter activity at 5 uM incubated for 20 hrs by quanti-blue SEAP assay relative to control. In a few lines: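 THP1-Blue NF-κB cells, 10^5/well, in RPMI with 10% FBS, pen/strep and Normocin. Compound (5 μM single point or graded concentrations, 0.05% DMSO) is added together with LPS; methods give final LPS 10 μg/mL, table footnote gives 10 ng/mL. Supernatant SEAP is read after 20 h by QuantiBlue colorimetry at 630 nm.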

The species named for data set [2] is Homo sapiens. Put plainly: Activation of IFNalpha signalling in human ISRE-bla-THP1 cells assessed as increase in type-1 IFN-alpha induced ISRE activity at 5 uM preincubated for 16 hrs followed by CCF4-AM substrate addition and measured after 3 hrs by FRET based assay relative to control. The class given is cell-based. In a few lines:
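ISRE-bla THP-1 cells, 5×10^4/well, in RPMI with 10% dialyzed FBS, 0.1 mM non-essential amino acids, 1 mM pyruvate and pen/strep. Cells are co-treated with IFN-α (final 100 U/mL) and compound: 5 μM single point or graded concentrations, 0.05% DMSO. After 16 h, CCF4-AM is added for 3 h at RT in the dark.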

For data set [3], the system named is THP-1. As to the kind of experiment: Cytotoxicity against human THP1 cells assessed as reduction in cell viability at 5 uM incubated for 18 hrs by MTT assay relative to control. As to conditions: thp-1, 18 h.

On to `CCOc1ccc(S(=O)(=O)Nc2cc(OC)c(Br)cc2OC)cc1`, for which the results for the Activity in data set [1], in data set [2] and in data set [3] were 176%, 235% and 68.8%, respectively.

`CCOc1ccc(S(=O)(=O)N(CCCNC(=O)c2ccc(-c3c4ccc(=[N+](C)C)cc-4oc4cc(N(C)C)ccc34)c(C(=O)O)c2)c2cc(OC)c(Cl)cc2OC)cc1`: the figures for the Activity in data set [1], in data set [2] and in data set [3] were 111%, 123% and 76.9%, respectively.

On to `COc1cc(NS(=O)(=O)c2ccc(N)cc2)c(OC)cc1Cl`, for which the Activity in data set [1] turned out to be 101%; in data set [2] it was 103%; in data set [3] it was 96%.

For the compound `CCCN(c1cc(OC)c(Cl)cc1OC)S(=O)(=O)c1ccc(OCC)cc1`, the Activity in data set [1] was determined as 227%; in data set [2], 199%; in data set [3], 71.6%.

With `CCCCCN(c1cc(OC)c(Cl)cc1OC)S(=O)(=O)c1ccc(OCC)cc1`, the Activity in data set [1] amounted to 135%; in data set [2] it was 105%; in data set [3] it was 72.9%.

Take `CCOC(=O)CCCN(c1cc(OC)c(Cl)cc1OC)S(=O)(=O)c1ccc(OCC)cc1`: the Activity in data set [1] was 199%; in data set [2], 199%; in data set [3], 80.1%.

As for `COc1cc(NS(=O)(=O)c2ccc(Oc3ccccc3)cc2)c(OC)cc1Cl`, the Activity in data set [1] worked out at 98%; in data set [2] it was 95%; in data set [3] it was 91.3%.

Consider `CCOc1ccc(S(=O)(=O)N(CC(C)C)c2cc(OC)c(Cl)cc2OC)cc1`, for which the Activity came out at 175% in data set [1], 193% in data set [2] and 76.7% in data set [3].

In the case of `COc1cc(NS(=O)(=O)c2ccc(C#N)cc2)c(OC)cc1Cl`, the figures for the Activity in data set [1], in data set [2] and in data set [3] were 97%, 106% and 102.9%, respectively.

As for `CCOc1ccc(S(=O)(=O)Nc2cc(OC)c(N=[N+]=[N-])cc2OC)cc1`, the Activity came to 215% in data set [1], 201% in data set [2] and 76.6% in data set [3].

As for `CCCOc1ccc(S(=O)(=O)Nc2cc(OC)c(Cl)cc2OC)cc1`, the Activity in data set [1] is 149%; in data set [2], 125%; in data set [3], 71.3%.

In the case of `CCCCOc1ccc(S(=O)(=O)Nc2cc(OC)c(Cl)cc2OC)cc1`, the Activity amounted to 101% in data set [1], 106% in data set [2] and 95.3% in data set [3].

Take `COC(=O)c1ccc(S(=O)(=O)Nc2cc(OC)c(Cl)cc2OC)cc1`: the Activity is 191% in data set [1], 202% in data set [2] and 74.4% in data set [3].

In the case of `CCOc1ccc(S(=O)(=O)N(CCCN)c2cc(OC)c(N=[N+]=[N-])cc2OC)cc1.Cl`, the Activity in data set [1] turned out to be 138%; in data set [2] it was 117%; in data set [3], 68.9%.

Take `COc1cc(NS(=O)(=O)c2ccc(CNC(=O)OC(C)(C)C)cc2)c(OC)cc1Cl`: the Activity worked out at 100% in data set [1], 101% in data set [2] and 109.2% in data set [3].

For `CCOc1ccc(S(=O)(=O)N(c2cc(OC)c(Cl)cc2OC)C(C)C)cc1`, the results for the Activity in data set [1], in data set [2] and in data set [3] were 76%, 169% and 103.2%, respectively.

`CCOc1ccc(S(=O)(=O)N(CCCC(=O)O)c2cc(OC)c(Cl)cc2OC)cc1`: the Activity in data set [1] came out at 230%; in data set [2], 151%; in data set [3] it was 73.4%.

On to `COc1cc(NS(=O)(=O)c2ccc([N+](=O)[O-])cc2)c(OC)cc1Cl`, for which the Activity in data set [1] came to 101%; in data set [2], 103%; in data set [3], 97.4%.

As to `CCOc1ccc(S(=O)(=O)Nc2cc(OC)ccc2OC)cc1`, the figures for the Activity in data set [1], in data set [2] and in data set [3] were 116%, 96% and 73.1%, respectively.

Regarding `CCCCN(c1cc(OC)c(Cl)cc1OC)S(=O)(=O)c1ccc(OCC)cc1`, the values for the Activity in data set [1], in data set [2] and in data set [3] were 192%, 156% and 77.7%, respectively.

Turning to `CCOc1ccc(S(=O)(=O)Nc2ccc(Cl)cc2OC)cc1`, the Activity in data set [1] was found to be 141%; in data set [2] it was 109%; in data set [3] it was 78.3%.

For `COc1cc(NS(=O)(=O)c2ccc(C(N)=O)cc2)c(OC)cc1Cl`, the Activity in data set [1] is 103%; in data set [2], 94%; in data set [3], 91%.

Regarding `C#CCCN(c1cc(OC)c(Cl)cc1OC)S(=O)(=O)c1ccc(OCC)cc1`, the results for the Activity in data set [1], in data set [2] and in data set [3] were 206%, 201% and 70.1%, respectively.

On to `CCOc1ccc(S(=O)(=O)Nc2cc(OC)c([N+](=O)[O-])cc2OC)cc1`, for which the Activity came to 133% in data set [1], 110% in data set [2] and 79.2% in data set [3].

In the case of `CCCc1ccc(S(=O)(=O)Nc2cc(OC)c(Cl)cc2OC)cc1`, the results for the Activity in data set [1], in data set [2] and in data set [3] were 102%, 103% and 85.7%, respectively.

Consider `CCOc1ccc(S(=O)(=O)N(CCCNC(=O)CCCC[C@H]2SC[C@H]3NC(=O)N[C@H]32)c2cc(OC)c(N=[N+]=[N-])cc2OC)cc1`, for which the Activity in data set [1] came to 162%; in data set [2], 140%; in data set [3], 73.8%.

`C#CCOCCOCCOCCN(c1cc(OC)c(Cl)cc1OC)S(=O)(=O)c1ccc(OCC)cc1`: the Activity came to 107% in data set [1], 130% in data set [2] and 73.7% in data set [3].

For the compound `CCOc1ccc(S(=O)(=O)Nc2cc(OC)c(Cl)c(OC)c2)cc1`, the Activity in data set [1] is 179%; in data set [2], 218%; in data set [3] it was 71.4%.

Regarding `CCOC(=O)c1ccc(S(=O)(=O)Nc2cc(OC)c(Cl)cc2OC)cc1`, the Activity came out at 189% in data set [1], 169% in data set [2] and 70.8% in data set [3].

In the case of `COc1ccc(S(=O)(=O)Nc2cc(OC)c(Cl)cc2OC)cc1N`, the Activity was determined as 158% in data set [1], 166% in data set [2] and 77.3% in data set [3].

As to `CCOc1ccc(S(=O)(=O)Nc2cc(OC)c(N)cc2OC)cc1`, the Activity in data set [1] stood at 101%; in data set [2] it was 102%; in data set [3] it was 92.2%.

For `COc1cc(NS(=O)(=O)c2ccc(OC)c(N=[N+]=[N-])c2)c(OC)cc1Cl`, the Activity in data set [1] was 104%; in data set [2], 104%; in data set [3], 87.2%.

As to `CCOc1ccc(S(=O)(=O)N(CCc2ccccc2)c2cc(OC)c(Cl)cc2OC)cc1`, the Activity in data set [1] worked out at 131%; in data set [2] it was 141%; in data set [3], 44%.

For the compound `COc1cc(NS(=O)(=O)c2ccc(O)cc2)c(OC)cc1Cl`, the Activity in data set [1] turned out to be 98%; in data set [2] it was 104%; in data set [3], 85.2%.

For `CNC(=O)c1ccc(S(=O)(=O)Nc2cc(OC)c(Cl)cc2OC)cc1`, the results for the Activity in data set [1], in data set [2] and in data set [3] were 103%, 105% and 77%, respectively.

Regarding `CCOc1ccc(S(=O)(=O)N(Cc2ccccc2)c2cc(OC)c(Cl)cc2OC)cc1`, the Activity in data set [1] was 181%; in data set [2], 159%; in data set [3] it was 71.7%.

As to `CCOc1ccc(S(=O)(=O)N(CCCNC(=O)CCCCCNC(=O)c2ccc3c(c2)C(=O)OC32c3ccc(O)cc3Oc3cc(O)ccc32)c2cc(OC)c(Cl)cc2OC)cc1`, the Activity was found to be 96% in data set [2] and 98.1% in data set [3].
